Sampled rows, rich in hits. Any-hit rate of the full collection: about 4.5%.
MrgX1 PAM: allosterically activates human MrgX1 receptor signaling. MrgX1-HEK293, Fluo-4 calcium flux, FDSS; active compounds read high. B-score at 10 µM. actives 0.63% (n = 310,000). AID 588675;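 active means plate-corrected calcium response at least 3 library SD above typical, normal starting fluorescence, not activating the receptor alone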;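 further: compound read alongside a low EC10 to EC30 dose of BAM8-22 agonist; peak minus trough fluorescence over baseline measured at the second addition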
RGS4 inh: human RGS4 inhibition | B-score at 10 µM | P49798 | HEK293 M3R/RGS4 inducible, Fluo-4 calcium flux; active compounds read high; triggered by carbachol at its EC20 | actives 0.45% (n = 310,000);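 active means B-score, a plate-corrected calcium signal, over three deviations above library mean, with baseline fluorescence within five deviations of library mean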;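 further: RGS4 expression induced by doxycycline in cells with stable M3 receptor; B-score is computed from the integrated fluorescence ratio over baseline after carbachol; higher B-score means a larger calcium signal and so more RGS4 inhibition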
Target sequence (P49798 whole entry, looked up): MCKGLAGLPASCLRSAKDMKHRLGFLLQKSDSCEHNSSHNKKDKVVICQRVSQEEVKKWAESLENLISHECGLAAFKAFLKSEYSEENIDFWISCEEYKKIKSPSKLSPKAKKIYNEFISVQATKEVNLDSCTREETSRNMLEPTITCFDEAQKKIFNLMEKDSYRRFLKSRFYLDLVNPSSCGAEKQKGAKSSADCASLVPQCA
MrgX1 agonist: activates human MrgX1 receptor signaling | Q96LB2 | MrgX1-HEK293 cells, Fluo-4 calcium fluorescence, agonist mode; active compounds read high | B-score at 10 µM | actives 0.44% (n = 310,000);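 active means calcium response B-score plate-corrected fluorescence ratio at least 3 library SD, with starting fluorescence B-score inside 5 SD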
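Test system: Stable human MrgX1 HEK293 cell line | Schedule: Overnight plating before 1 h dye loading | Read-out basis: Baseline-normalised fluorescence change ratio, B-scored | Detection: Kinetic calcium dye fluorescence, Fluo-4 NW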
MrgX1 antag: blocks BAM8-22 activation of human MrgX1 receptor; Q96LB2; MRGX1-HEK293 calcium flux, Fluo-4, BAM8-22 antagonism; active compounds read low; B-score at 10 µM; actives 1.3% (n = 310,000);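 active means calcium-response B-score plate-corrected more than 3 library SD below zero, starting fluorescence within 5 deviations, no agonist response on first addition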;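 further: peak minus trough fluorescence over baseline after final BAM8-22 challenge near maximal dose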
RGS4 pot: RGS4 potentiation or activation; HEK293 M3R/inducible RGS4, carbachol calcium flux Fluo4; active compounds read low; B-score at 10 µM; actives 0.92% (n = 310,000);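 active means B-score of the integrated calcium signal more than 4 SD below the library mean, with starting fluorescence not abnormally high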;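 further: negative B-score means reduced calcium response which marks RGS4 activation or potentiation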
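test system = HEK293 cells with stable M3R and inducible RGS4 | schedule = recording 10 s baseline at 1 Hz, 100 s post-agonist | technique = Fluo4-AM (2 µM) calcium-flux fluorescence, kinetic read | measure = Agonist-evoked peak-minus-minimum fluorescence over baseline, integrated ratio, B score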
PHOSPHO1 inh: blocks human PHOSPHO1 phosphatase activity. inhibition, % at 13.3 µM. AID 1565. recombinant PHOSPHO1, absorbance phosphatase assay. Q8TCT1. actives 1.1% (n = 290,000); in the data active means inhibition above about 60%
Target sequence (Q8TCT1 whole entry, looked up): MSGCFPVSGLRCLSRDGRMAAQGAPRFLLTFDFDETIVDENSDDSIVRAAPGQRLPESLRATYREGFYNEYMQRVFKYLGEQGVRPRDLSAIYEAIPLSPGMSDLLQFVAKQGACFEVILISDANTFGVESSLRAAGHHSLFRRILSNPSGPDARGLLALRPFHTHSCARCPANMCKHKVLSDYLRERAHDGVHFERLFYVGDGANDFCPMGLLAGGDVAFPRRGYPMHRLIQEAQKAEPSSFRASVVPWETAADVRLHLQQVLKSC
Large screens that a line does not name were inactive.

O=C(c1ccc([N+](=O)[O-])s1)N1CCCc2ccccc21	RGS4 pot -7.73
Cc1cccc(N(C(=O)CNC(=O)c2ccco2)C(C(=O)NCC2CCCO2)c2ccccc2)c1 (stereo not drawn)	none
CCc1ccccc1NC(=O)CSc1nnc(Cn2nnc3ccccc32)n1C	RGS4 pot -7.51
O=c1c2c(nc3nc(NCc4cccc5ccccc45)[nH]n13)CCC2	none
Cc1cc(-n2cccn2)ccc1CN1CCN(C2CCCC2)C(CCO)C1 (stereo not drawn)	none
CCCCN1CC(=O)N2[C@H](c3ccc(OC)cc3)[C@@H]3C(=O)N(CC)C(=O)[C@@H]3[C@]2(Cc2ccccc2)C1=O	none
Fc1ccc(N=c2ssnc2Cl)c(F)c1	MrgX1 agonist 35.2
CCC(Sc1ccc2nnc(-c3ccc(OC)c(OC)c3)n2n1)C(=O)O (stereo not drawn)	PHOSPHO1 inh 60
COc1ccc(N2C(=S)NC3N2C(=S)NC3(C)c2ccccc2)cc1 (stereo not drawn)	PHOSPHO1 inh 61
O=C1CC(c2ccccc2)CC(O)=C1C=NCc1ccc(Cl)c(Cl)c1 (stereo not drawn)	none
CCOC1(C)OCC(=O)[C@]2(CCC3C4CCC5=CC(=O)C=CC5(C)C4C(=O)CC32C)O1 (stereo partly drawn)	none
Nc1c(C(=O)N2CCCCC2)sc(=S)n1-c1ccccc1	PHOSPHO1 inh 86.5
c1ccc2c(c1)COC(CNC1CCCCC1)OC2	none
CC1C(=O)N2CCCc3cc(NC(=O)C4CC4)cc1c32 (stereo not drawn)	none (no result: PHOSPHO1 inh)
CC(=O)N1CCN(C(=S)c2ccc(-c3ccc(Cl)cc3)o2)CC1	PHOSPHO1 inh 74
Cc1ccc(N2C3=C(C(=O)CC(C)(C)C3)C(c3cn(C)nc3C)C3=C2CC(C)(C)CC3=O)cc1	MrgX1 antag -6.6 (no result: PHOSPHO1 inh)
COc1ccc(/C=N/NC(=O)c2ccc3ccccc3c2)cc1OS(=O)(=O)c1ccc(NC(C)=O)cc1	RGS4 pot -9.32
O=C1CCc2cc(S(=O)(=O)N3CCCCC3)cc3c2N1CC3	none (no result: PHOSPHO1 inh)
COc1ccc(/C=C/C(=O)c2ccc3ccccc3c2O)cc1CN1CCOCC1	MrgX1 antag -4.69
CCOCCCNCc1ccc(OCC(=O)N2CCOCC2)c(OC)c1	PHOSPHO1 inh 60.0
COc1cc(/C=C/C(=O)O)cc(S(=O)(=O)Nc2cccc(SC)c2)c1OC	MrgX1 antag -6.3
COc1ccc(Br)cc1C(C[N+](=O)[O-])c1c(N)n(C)c(=O)n(C)c1=O (stereo not drawn)	none
Nc1c(C(=O)NCc2ccco2)sc2nc(N3CCOCC3)c3c(c12)CCCC3	PHOSPHO1 inh 92
CC1CN(C(=O)COC(=O)c2cc(Cl)ccc2[N+](=O)[O-])CC(C)O1 (stereo not drawn)	MrgX1 antag -4.8
O=C(CCS(=O)(=O)c1ccccc1)Nc1ccc(Cl)cn1	none
CN(C)S(=O)(=O)Oc1cccc(C(=O)Nc2ccccc2Cl)c1	none
Cn1c(-c2sc3cc(C(F)(F)F)cnc3c2-c2cccnc2)n[nH]c1=S	PHOSPHO1 inh 92.0
COC(=O)c1ccc(-c2ccc(/C=N/NC(=O)CC3(C)OCCCO3)o2)cc1	none
O=C1c2ccccc2C(=O)c2c1ccc(C(=O)N1CCCCC1)c2NCCO	MrgX1 PAM 7
CCCCCC(=O)Nc1cccc(C2=NOC3(C2)C[C@H](C(N)=O)N(C(=O)CC)C3)c1 (stereo partly drawn)	none
Nc1c(-c2ccc(Cl)cc2)cnn1-c1cccc([N+](=O)[O-])c1	none
CC1CCCN(C(=O)Cn2nnc(-c3ccccc3F)n2)C1 (stereo not drawn)	none
Cn1ccnc1SCC(=O)c1cc2ccccc2o1	PHOSPHO1 inh 91
CCOc1ccc(S(=O)(=O)NCCC(=O)NC2CCCCC2)cc1	none (no result: PHOSPHO1 inh)
CC(=O)Oc1ccc(N2C(=O)C3C(C2=O)C(C(=O)c2ccc(Cl)cc2)N2CCCC32)cc1 (stereo not drawn)	MrgX1 agonist 29.9
O=C(NC1CC2CCCC(C1)N2C(=O)Nc1ccc(Cl)c(C(F)(F)F)c1)C1CC1 (stereo not drawn)	none
CCC(C)N(CCNC(=O)CC1Oc2ccc(C)cc2NC1=O)C1CCCCC1 (stereo not drawn)	RGS4 pot -7.3
Cc1ccc(CCN2CC(C(=O)NCCCOC(C)C)CC2=O)cc1 (stereo not drawn)	MrgX1 antag -4.5
O=C1/C(=C\c2ccc(O)c(O)c2)N=C2CCCCCN12	none
CCOC(=O)c1ccc2c(c1)nc(SCC(=O)c1cc3ccccc3o1)n2CC	PHOSPHO1 inh 90
O=[N+]([O-])c1cc(-c2ccc(C(=S)N3CCOCC3)o2)ccc1Cl	PHOSPHO1 inh 61
S=C(NCCc1ccccc1)NN=C1CCCCCC1	MrgX1 PAM 7.41
O=C(CNC(=O)c1ccccc1F)OCCOc1cccc(Cl)c1	none (no result: PHOSPHO1 inh)
OCCn1nc2c3ccccc3nc-2n(-c2ccccc2)c1=S	PHOSPHO1 inh 76
Nn1c(SCC(=O)NC(=O)NCc2ccco2)nnc1-c1ccc(OC(F)F)cc1	PHOSPHO1 inh 93
CC(=O)C(C)n1c(CN(C)Cc2ccccc2)nc2c1c(=O)n(C)c(=O)n2C (stereo not drawn)	none
NNC(=O)C(Cc1ccccc1)NC(=O)OCc1ccccc1 (stereo not drawn)	none
O=C(CCc1nnc(CCCCc2ccccc2)o1)NCCN1CCOC1=O	MrgX1 antag -5.3
COc1ccccc1N1CCN(S(=O)(=O)CCNC(=O)C23CC4CC(CC(C4)C2)C3)CC1	none
O=C1NC(=S)/C(=C\c2ccc(-c3ccccc3Cl)o2)S1	RGS4 pot -7.4
O=C(Cn1nnc(-c2ccc([N+](=O)[O-])cc2)n1)NNC(=O)c1ccccc1	none
Cc1cc(=O)oc2cc(OCC(=O)OCC(=O)Nc3c(C)n(C)n(-c4ccccc4)c3=O)ccc12	MrgX1 antag -8.8
O=C(NC(C(=O)N/N=C/c1cccnc1)c1n[nH]c(=O)c2ccccc12)c1ccccc1 (stereo not drawn)	MrgX1 agonist 35.9
O=S(=O)(c1ccc(F)cc1)n1ccc(-c2cccc(OCc3ccc(Cl)cc3Cl)c2)n1	MrgX1 antag -8.1
COc1ccc(Nc2nc(-c3cccs3)nc3ccccc23)cc1S(=O)(=O)N1CCOCC1	RGS4 pot -7.3 (no result: PHOSPHO1 inh)
O=C(NC1CC2CCCC(C1)N2C(=S)Nc1ccc(Cl)cc1)C1CC1 (stereo not drawn)	RGS4 pot -7
Cc1nn(Cc2ccccc2Cl)c(C)c1NC(=O)/C=C/c1cnn(C)c1	MrgX1 antag -4.6
Cc1cc(C(=O)CSc2nnc(-c3ccc(F)cc3)o2)c(C)n1CC1CCCO1 (stereo not drawn)	PHOSPHO1 inh 100
Cn1c(=O)c2c(nc(SCC(=O)O)n2Cc2cc3c(cc2Cl)OCO3)n(C)c1=O	PHOSPHO1 inh 63.7
CC(C)CCN1CCN(Cc2cccn2-c2ccccn2)CC1CCO (stereo not drawn)	none
Cc1cc2ccccn2c1C(=O)c1ccc(Cl)c([N+](=O)[O-])c1	none
O=C(CS(=O)(=O)Cc1ccccc1)Nc1nc2c(s1)CCCC2	none
